Assay results published in ChEMBL document CHEMBL1806443, “Novel imidazo[4,5-b]pyridine and triaza-benzo[c]fluorene derivatives: synthesis, antiproliferative activity and DNA binding studies” (Eur J Med Chem, 2011).

Assays:
SK-BR-3 [1] = assay: Cell cycle arrest in human SKBR3 cells assessed as accumulation at subG1 phase at 10 uM after 48 hrs by propidium iodide staining based flow cytometeric analysis (reference value: 2.1 +/- 0.2%); type: functional
SK-BR-3 [2] = assay: Cell cycle arrest in human SKBR3 cells assessed as accumulation at subG1 phase at 5 uM after 24 hrs by propidium iodide staining based flow cytometeric analysis (reference value: 39 +/- 1.1%); type: functional
SK-BR-3 [3] = assay: Cell cycle arrest in human SKBR3 cells assessed as accumulation at S phase at 50 uM after 48 hrs by propidium iodide staining based flow cytometeric analysis (reference value: 40.6 +/- 4.9%); type: functional
WI-38 = assay: Antiproliferative activity against human WI38 cells after 72 hrs by MTT assay; type: cell-based; conditions: Homo sapiens, WI-38, 72 h
Method in brief: (§1)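 Monolayer cells in DMEM with 10% FBS, 2 mM L-glutamine, penicillin and streptomycin at 37 °C, 5% CO2. Seeded at 3000-6000 cells/well by doubling time on day 0. Five 10-fold dilutions (0.01–100 µM) were added and incubated 72 h. MTT read-out, converted to percentage growth. IC50 by linear regression between bracketing concentrations. Quadruplicate points, three independent experiments, ANOVA/Tukey p<0.05.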

SK-BR-3 [4] = assay: Cell cycle arrest in human SKBR3 cells assessed as accumulation at S phase at 10 uM after 48 hrs by propidium iodide staining based flow cytometeric analysis (reference value: 40.6 +/- 4.9%); type: functional
SK-BR-3 [5] = assay: Cell cycle arrest in human SKBR3 cells assessed as accumulation at subG1 phase at 50 uM after 24 hrs by propidium iodide staining based flow cytometeric analysis (reference value: 39 +/- 1.1%); type: functional
SK-BR-3 [6] = assay: Antiproliferative activity against human SKBR3 cells after 72 hrs by MTT assay; type: functional, cell-based; conditions: Homo sapiens, SK-BR-3, 72 h; method in brief: as §1
SK-BR-3 [7] = assay: Cell cycle arrest in human SKBR3 cells assessed as accumulation at G2/M phase at 50 uM after 48 hrs by propidium iodide staining based flow cytometeric analysis (reference value: 34.7 +/- 3.3%); type: functional
SK-BR-3 [8] = assay: Cell cycle arrest in human SKBR3 cells assessed as accumulation at G1 phase at 10 uM after 24 hrs by propidium iodide staining based flow cytometeric analysis (reference value: 39.5 +/- 1.1%); type: functional
SK-BR-3 [9] = assay: Cell cycle arrest in human SKBR3 cells assessed as accumulation at subG1 phase at 10 uM after 24 hrs by propidium iodide staining based flow cytometeric analysis (reference value: 39 +/- 1.1%); type: functional
MIA PaCa-2 = assay: Antiproliferative activity against human MIAPaCa2 cells after 72 hrs by MTT assay; type: functional, cell-based; conditions: Homo sapiens, MIA PaCa-2, 72 h; method in brief: as §1
SK-BR-3 [10] = assay: Cell cycle arrest in human SKBR3 cells assessed as accumulation at G2/M phase at 5 uM after 48 hrs by propidium iodide staining based flow cytometeric analysis (reference value: 34.7 +/- 3.3%); type: functional
SK-BR-3 [11] = assay: Cell cycle arrest in human SKBR3 cells assessed as accumulation at subG1 phase at 50 uM after 48 hrs by propidium iodide staining based flow cytometeric analysis (reference value: 2.1 +/- 0.2%); type: functional
SK-BR-3 [12] = assay: Cell cycle arrest in human SKBR3 cells assessed as accumulation at G2/M phase at 50 uM after 24 hrs by propidium iodide staining based flow cytometeric analysis (reference value: 20.6 +/- 2.1%); type: functional
SK-BR-3 [13] = assay: Cell cycle arrest in human SKBR3 cells assessed as accumulation at S phase at 50 uM after 24 hrs by propidium iodide staining based flow cytometeric analysis (reference value: 39.9 +/- 1.5%); type: functional
SK-BR-3 [14] = assay: Cell cycle arrest in human SKBR3 cells assessed as accumulation at G1 phase at 50 uM after 48 hrs by propidium iodide staining based flow cytometeric analysis (reference value: 24.7 +/- 1.9%); type: functional
SK-BR-3 [15] = assay: Cell cycle arrest in human SKBR3 cells assessed as accumulation at S phase at 5 uM after 24 hrs by propidium iodide staining based flow cytometeric analysis (reference value: 39.9 +/- 1.5%); type: functional
SK-BR-3 [16] = assay: Cell cycle arrest in human SKBR3 cells assessed as accumulation at G1 phase at 5 uM after 48 hrs by propidium iodide staining based flow cytometeric analysis (reference value: 24.7 +/- 1.9%); type: functional
MCF7 = assay: Antiproliferative activity against human MCF7 cells after 72 hrs by MTT assay; type: functional, cell-based; conditions: Homo sapiens, MCF7, 72 h; method in brief: as §1
SK-BR-3 [17] = assay: Cell cycle arrest in human SKBR3 cells assessed as accumulation at subG1 phase at 5 uM after 48 hrs by propidium iodide staining based flow cytometeric analysis (reference value: 2.1 +/- 0.2%); type: functional
HEp-2 = assay: Antiproliferative activity against human Hep2 cells after 72 hrs by MTT assay; type: functional, cell-based; conditions: Homo sapiens, HEp-2, 72 h; method in brief: as §1
SK-BR-3 [18] = assay: Cell cycle arrest in human SKBR3 cells assessed as accumulation at G1 phase at 50 uM after 24 hrs by propidium iodide staining based flow cytometeric analysis (reference value: 39.5 +/- 1.1%); type: functional
SK-BR-3 [19] = assay: Cell cycle arrest in human SKBR3 cells assessed as accumulation at S phase at 5 uM after 48 hrs by propidium iodide staining based flow cytometeric analysis (reference value: 40.6 +/- 4.9%); type: functional
SK-BR-3 [20] = assay: Cell cycle arrest in human SKBR3 cells assessed as accumulation at S phase at 10 uM after 24 hrs by propidium iodide staining based flow cytometeric analysis (reference value: 39.9 +/- 1.5%); type: functional
SK-BR-3 [21] = assay: Cell cycle arrest in human SKBR3 cells assessed as accumulation at G1 phase at 10 uM after 48 hrs by propidium iodide staining based flow cytometeric analysis (reference value: 24.7 +/- 1.9%); type: functional
SW-620 = assay: Antiproliferative activity against human SW620 cells after 72 hrs by MTT assay; type: functional, cell-based; conditions: Homo sapiens, SW-620, 72 h; method in brief: as §1
SK-BR-3 [22] = assay: Cell cycle arrest in human SKBR3 cells assessed as accumulation at G2/M phase at 5 uM after 24 hrs by propidium iodide staining based flow cytometeric analysis (reference value: 20.6 +/- 2.1%); type: functional
SK-BR-3 [23] = assay: Cell cycle arrest in human SKBR3 cells assessed as accumulation at G1 phase at 5 uM after 24 hrs by propidium iodide staining based flow cytometeric analysis (reference value: 39.5 +/- 1.1%); type: functional
HeLa = assay: Antiproliferative activity against human HeLa cells after 72 hrs by MTT assay; type: functional, cell-based; conditions: Homo sapiens, HeLa, 72 h; method in brief: as §1
SK-BR-3 [24] = assay: Cell cycle arrest in human SKBR3 cells assessed as accumulation at G2/M phase at 10 uM after 24 hrs by propidium iodide staining based flow cytometeric analysis (reference value: 20.6 +/- 2.1%); type: functional
SK-BR-3 [25] = assay: Cell cycle arrest in human SKBR3 cells assessed as accumulation at G2/M phase at 10 uM after 48 hrs by propidium iodide staining based flow cytometeric analysis (reference value: 34.7 +/- 3.3%); type: functional

Nc1ccc2c(ccc3nc4ncccc4n32)c1 was tested, and the Activity (SK-BR-3 [1]) was 5.5%, the Activity (SK-BR-3 [2]) was 35.7% and the Activity (SK-BR-3 [3]) was 47.6%. For the same compound, the IC50 (WI-38) was greater than 100 µM, the Activity (SK-BR-3 [4]) was 64.2% and the Activity (SK-BR-3 [5]) was 50.2%. The IC50 (SK-BR-3 [6]) was 2.94 µM, the Activity (SK-BR-3 [7]) was 32.5% and the Activity (SK-BR-3 [8]) was 39.4%. The Activity (SK-BR-3 [9]) was 45.8%, the IC50 (MIA PaCa-2) was 48.2 µM and the Activity (SK-BR-3 [10]) was 15.8%. It also gave an Activity (SK-BR-3 [11]) of 3.1%, an Activity (SK-BR-3 [12]) of 18.7% and an Activity (SK-BR-3 [13]) of 48.1%. The Activity (SK-BR-3 [14]) was 19.9%, the Activity (SK-BR-3 [15]) was 35.1% and the Activity (SK-BR-3 [16]) was 24.4%. The IC50 (MCF7) was 72.4 µM, the Activity (SK-BR-3 [17]) was 1.9% and the IC50 (HEp-2) was 39.2 µM. For the same compound, the Activity (SK-BR-3 [18]) was 33.2%, the Activity (SK-BR-3 [19]) was 59.8% and the Activity (SK-BR-3 [20]) was 34.5%. The Activity (SK-BR-3 [21]) was 20.9%, the IC50 (SW-620) was 34.8 µM and the Activity (SK-BR-3 [22]) was 17.7%. It also gave an Activity (SK-BR-3 [23]) of 47.1%, an IC50 (HeLa) of 43.4 µM and an Activity (SK-BR-3 [24]) of 26.1%. It also gave an Activity (SK-BR-3 [25]) of 14.8%.
